Measurements reported in ChEMBL document CHEMBL3763151, “Antinociceptive Grayanoids from the Roots of Rhododendron molle” (J Nat Prod, 2015).
The source made the active and inactive calls.

Legend:
[1] = test system: Mus musculus; assay: Antinociceptive activity in Kunming mouse model of acute pain assessed as inhibition of acetic acid-induced writhes at 5 mg/kg, ip administered 30 mins prior to acetic acid challenge measured for 30 mins; assay type: functional, organism-based
Procedure, shortened: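 Acute-pain model in mice: compounds given ip, and writhing counted against vehicle-injected mice.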

[2] = test system: Mus musculus; assay: Antinociceptive activity in ip dosed Kunming mouse model of acute pain assessed as inhibition of acetic acid-induced writhes administered 30 mins prior to acetic acid challenge measured for 30 mins; assay type: functional; details: for ED50: read-out: ID50 (the source's name)
Procedure, shortened: (§1)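 Acetic acid-induced writhing in mice after ip dosing, with a vehicle-injected group for comparison. Reported as mean ± SEM of 12 mice per group. Significance vs vehicle by one-way ANOVA followed by Bonferroni test.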

[3] = test system: Mus musculus; assay: Antinociceptive activity in Kunming mouse assessed as increase in licking latency time at 0.08 mg/kg, ip by hot plate test; assay type: functional, organism-based
[4] = test system: Mus musculus; assay: Antinociceptive activity in Kunming mouse model of STZ-induced diabetic neuropathy pain assessed as increase in paw withdrawal mechanical threshold at 0.2 to 0.4 mg/kg, po relative to gabapentin; assay type: functional
Procedure, shortened: (§2)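 Streptozotocin-diabetic mice with mechanical hyperalgesia were dosed orally (n = 8), with vehicle and gabapentin groups for comparison. Data are mean ± SEM. Significance vs vehicle by one-way ANOVA followed by Bonferroni test.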

[5] = Selectivity index, ratio of LD50 for toxicity in Kunming mouse to ID50 for antinociceptive activity in Kunming mouse model of acute pain; assay type: organism-based; details: in vivo, read-out: Selectivity Index
[6] = test system: Mus musculus; assay: Antinociceptive activity in po dosed Kunming mouse model of STZ-induced diabetic neuropathy pain assessed as complete reversal of mechanical hyperalgesia; assay type: functional, organism-based; procedure, shortened: as §2
[7] = test system: Mus musculus; assay: Antinociceptive activity in Kunming mouse model of acute pain assessed as inhibition of acetic acid-induced writhes at 0.08 mg/kg, ip administered 30 mins prior to acetic acid challenge measured for 30 mins relative to control; assay type: functional; procedure, shortened: as §1
[8] = test system: Mus musculus; assay: Antinociceptive activity in ip dosed Kunming mouse model of formalin-induced pain assessed as reduction of time spent in licking in phase 2 administered 30 mins before formalin injection measured for 15 to 30 mins; assay type: functional, organism-based
Procedure, shortened: (§3)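 Formalin test scored in phase I and phase II after ip dosing, against a vehicle group (n = 10). Control drugs used: morphine and ibuprofen. Data are mean ± SEM. Significance vs vehicle by one-way ANOVA followed by Bonferroni test.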

[9] = test system: Mus musculus; assay: Antinociceptive activity in ip dosed Kunming mouse model of formalin-induced pain assessed as reduction of time spent in licking in phase 1 administered 30 mins before formalin injection measured for 5 mins; assay type: functional, organism-based; procedure, shortened: as §3
[10] = test system: Mus musculus; assay: Toxicity in ip dosed Kunming mouse by Karber's method; assay type: organism-based; details: in vivo
[11] = test system: Mus musculus; assay: Antinociceptive activity in Kunming mouse model of acute pain assessed as inhibition of acetic acid-induced writhes at 0.08 mg/kg, ip administered 30 mins prior to acetic acid challenge measured for 30 mins in presence of nonselective opioid antagonist naloxone; assay type: functional, organism-based
[12] = test system: Mus musculus; assay: Antinociceptive activity in Kunming mouse assessed as increase in licking latency time at 0.02 to 0.08 mg/kg, ip by hot plate test; assay type: functional, organism-based
[13] = test system: Mus musculus; assay: Antinociceptive activity in Kunming mouse model of STZ-induced diabetic neuropathy pain assessed as increase in paw withdrawal mechanical threshold at 50 mg/kg, po; assay type: functional, organism-based; procedure, shortened: as §2
[14] = test system: Mus musculus; assay: Antinociceptive activity in Kunming mouse model of formalin-induced pain assessed as reduction of time spent in licking in phase 2 at 2 mg/kg, ip administered 30 mins before formalin injection measured after 15 mins up to 30 mins; assay type: functional, organism-based; procedure, shortened: as §3
[15] = test system: Mus musculus; assay: Antinociceptive activity in Kunming mouse model of formalin-induced pain assessed as reduction of time spent in licking in phase 1 at 2 mg/kg, ip administered 30 mins before formalin injection measured for 5 mins; assay type: functional, organism-based; procedure, shortened: as §3
[16] = test system: Mus musculus; assay: Antinociceptive activity in Kunming mouse model of acute pain assessed as inhibition of acetic acid-induced writhes at 0.8 mg/kg, ip administered 30 mins prior to acetic acid challenge measured for 30 mins in presence of nonselective opioid antagonist naloxone; assay type: functional, organism-based
[17] = test system: Mus musculus; assay: Antinociceptive activity in Kunming mouse model of formalin-induced pain assessed as reduction of time spent in licking in phase 1 at 60 mg/kg, ip administered 30 mins before formalin injection measured for 5 mins; assay type: functional, organism-based
Procedure, shortened: (§4)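 Formalin test in mice with phases I and II scored separately. Compounds given ip, n = 10 per group. Data are mean ± SEM, compared with the vehicle group by one-way ANOVA followed by the Bonferroni test.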

[18] = test system: Mus musculus; assay: Antinociceptive activity in Kunming mouse model of formalin-induced pain assessed as reduction of time spent in licking in phase 2 at 60 mg/kg, ip administered 30 mins before formalin injection measured after 15 mins up to 30 mins; assay type: functional, organism-based; procedure, shortened: as §4

Structure (SMILES): C=C1C[C@@]23C[C@@H](O)[C@@]4(O)[C@H](C(=C)[C@@H]2CC[C@@H]1[C@H]3O)[C@@H](O)[C@H](O)C4(C)C
- inhibition [1]: inactive

Structure (SMILES): CC1(C)[C@H]2O[C@H]2[C@H]2[C@](C)(O)[C@@H]3CC[C@@H]4[C@@H](O)[C@@]3(C[C@@H](O)[C@@]21O)C[C@@]4(C)O
- inhibition [2]: Dose-dependent effect
- ED50 [2]: 0.0469 mg/kg
- Activity [3]: Active
- fold change (FC) [4]: 100
- selectivity ratio [5]: 5.8
- Activity [6]: Dose-dependent effect
- inhibition in vivo at 0.08 mg/kg [7]: 73.7%
- Activity [8]: Dose-dependent effect
- Activity [9]: Dose-dependent effect
- LD50 [10]: 0.271 mg/kg
- inhibition [11]: Active

Structure (SMILES): CC1(C)[C@@H](O[C@@H]2O[C@H](CO)[C@@H](O)[C@H](O)[C@H]2O)[C@@H](O)[C@H]2[C@](C)(O)[C@@H]3CC[C@@H]4[C@@H](O)[C@@]3(C[C@@H](O)[C@@]21O)C[C@@]4(C)O
- inhibition [1]: inactive

Structure (SMILES): C=C1[C@@H]2[C@@H](O)[C@H](O)C(C)(C)[C@@]2(O)[C@H](O)C[C@]23C[C@@](C)(O)[C@H](CC[C@@H]12)[C@H]3O
- inhibition [1]: inactive

Structure (SMILES): CC1(C)[C@@H](O)[C@H](O)[C@H]2[C@](C)(O)[C@@H]3CC[C@@H]4[C@@H](O)[C@@]3(C[C@@H](O)[C@@]21O)C[C@@]4(C)O
- inhibition [2]: Dose-dependent effect
- ED50 [2]: 0.0727 mg/kg
- fold change (FC) [4]: 100
- selectivity ratio [5]: 24.6
- Activity [12]: inactive
- Activity [6]: Dose-dependent effect
- inhibition in vivo at 0.08 mg/kg [7]: 64.2%
- Activity [8]: Dose-dependent effect
- Activity [9]: Dose-dependent effect
- LD50 [10]: 1.791 mg/kg
- inhibition [11]: Active

Structure (SMILES): NCC1(CC(=O)O)CCCCC1
- Activity [13]: Active

Structure (SMILES): C=C1[C@@H]2[C@@H](O)[C@H](O[C@@H]3O[C@H](CO)[C@@H](O)[C@H](O)[C@H]3O)C(C)(C)[C@@]2(O)[C@H](O)C[C@]23C[C@@](C)(O)[C@H](CC[C@@H]12)[C@H]3O
- inhibition [1]: inactive

Structure (SMILES): CN1CC[C@]23c4c5ccc(O)c4O[C@H]2[C@@H](O)C=C[C@H]3[C@H]1C5 [MORPHINE]
- ED50 [2]: 0.343 mg/kg
- Activity [14]: Active
- Activity [15]: Active
- inhibition [16]: inactive

Structure (SMILES): CC1(C)[C@@H](O[C@@H]2O[C@H](CO)[C@@H](O)[C@H](O)[C@H]2O)[C@@H](O)[C@@H]2[C@@](C)(O)[C@@H]3CC[C@@H]4C[C@@]3(C[C@@H](O)[C@@]21O)C[C@@]4(C)O
- inhibition [1]: Active

Structure (SMILES): CC(C)Cc1ccc(C(C)C(=O)O)cc1 (stereo not drawn)
- Activity [17]: inactive
- Activity [18]: Active

Structure (SMILES): CC1=C2CC[C@@H]3[C@@H](O)[C@@]2(C[C@@H](O)[C@@]2(O)[C@H]1[C@@H](O)[C@H](O)C2(C)C)C[C@@]3(C)O
- inhibition [1]: inactive

Structure (SMILES): CC1(C)[C@@H](O)C[C@H]2[C@](C)(O)[C@@H]3CC[C@@H]4[C@@H](O)[C@@]3(C[C@@H](O)[C@@]21O)C[C@@]4(C)O [GRAYANOTOXIN III]
- inhibition in vivo at 0.08 mg/kg [7]: 55.6%

Structure (SMILES): CC1(C)[C@@H](O[C@@H]2O[C@H](CO)[C@@H](O)[C@H](O)[C@H]2O)[C@H](O)[C@H]2[C@](C)(O)[C@@H]3CC[C@@H]4[C@@H](O)[C@@]3(C[C@@H](O)[C@@]21O)C[C@@]4(C)O
- inhibition [1]: Active

Structure (SMILES): C=C1[C@@H]2CC[C@@H]3C[C@@]2(C[C@@H](O)[C@@]2(O)[C@@H]1[C@H](O)[C@H](O)C2(C)C)C[C@@]3(C)O
- inhibition [1]: Active

Structure (SMILES): C=C1[C@@H]2CC[C@@H]3[C@@H](O)[C@@]2(C[C@@H](O)[C@@]2(O)[C@H]1C[C@H](O)C2(C)C)C[C@@]3(C)O
- inhibition [1]: Active

Structure (SMILES): C=C1[C@@H]2[C@H](O)[C@H](O[C@@H]3O[C@H](CO)[C@@H](O)[C@H](O)[C@H]3O)C(C)(C)[C@@]2(O)[C@H](O)C[C@]23C[C@@](C)(O)[C@H](CC[C@@H]12)[C@H]3O
- inhibition [1]: inactive

Structure (SMILES): C=C1[C@@H]2[C@H](O)[C@H](O)C(C)(C)[C@@]2(O)[C@H](O)C[C@]23C=C(C)[C@H](CC[C@@H]12)[C@H]3O
- inhibition [1]: inactive

Structure (SMILES): CC1(C)[C@H]2O[C@H]2[C@H]2[C@](C)(O)[C@@H]3C[C@@H](O)[C@@H]4[C@@H](O)[C@@]3(C[C@@H](O)[C@@]21O)C[C@@]4(C)O
- inhibition [1]: Active

Structure (SMILES): CC1(C)[C@@H](O)[C@@H](O)[C@@H]2[C@@](C)(O)[C@@H]3CC[C@@H]4[C@@H](O)[C@@]3(C[C@@H](O)[C@@]21O)C[C@@]4(C)O
- inhibition [1]: Active
